From ChEMBL document CHEMBL1157730, “Diaryl piperidines as CB1 receptor antagonists” (Bioorg Med Chem Lett, 2010)

Legend:
Cannabinoid receptor 1 = Cannabinoid receptor 1 (Homo sapiens, UniProt P21554); test: Binding affinity to human CB1 receptor
Cannabinoid receptor 2 [1] = molecular target: T1, Cannabinoid receptor 2 (Homo sapiens, UniProt P34972); test: Binding affinity to human CB2 receptor
Mus musculus [2] = test: Reduction of food intake in DIO mouse model at 3 mg/kg, po after 6 hrs relative to control; format: functional; parameters: scale not given: the % may be the effect or the level left
How it was run: (§1)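 Fed diet-induced obese mice; oral dosing 1 h before dark onset; food intake measured at 2, 4, 6 and 24 h and expressed as percent reduction versus vehicle-treated mice; significance threshold p<0.05.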

Mus musculus [3] = test: Reduction of food intake in DIO mouse model at 3 mg/kg, po after 4 hrs relative to control; format: functional; parameters: scale not given: the % may be the effect or the level left; how it was run: as §1
[4] = Drug level in DIO mouse brain at 3 mg/kg, po after 24 hrs; format: ADME, organism-based; parameters: dose 3 mg/kg, route oral; settings: read-out: Drug uptake
How it was run: (§2)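 Diet-induced obese mice dosed orally at 3 mg/kg, 1 h before dark onset; total drug concentrations in plasma (ng/mL) and brain (ng/g) measured at the 24-h time point.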

[5] = Drug level in DIO mouse plasma at 3 mg/kg, po after 24 hrs; format: ADME, organism-based; parameters: dose 3 mg/kg, route oral; settings: read-out: Drug uptake; how it was run: as §2
Mus musculus [6] = test: Reduction of food intake in DIO mouse model at 3 mg/kg, po after 2 hrs relative to control; format: functional; parameters: scale not given: the % may be the effect or the level left; how it was run: as §1
Mus musculus [7] = test: Reduction of food intake in DIO mouse model at 3 mg/kg, po after 24 hrs relative to control; format: functional; parameters: scale not given: the % may be the effect or the level left; how it was run: as §1
Cannabinoid receptor 2 [8] = molecular target: T1, Cannabinoid receptor 2; test: Binding affinity to human CB2 receptor at 1 uM

Chain of Cannabinoid receptor 1 (P21554 whole entry): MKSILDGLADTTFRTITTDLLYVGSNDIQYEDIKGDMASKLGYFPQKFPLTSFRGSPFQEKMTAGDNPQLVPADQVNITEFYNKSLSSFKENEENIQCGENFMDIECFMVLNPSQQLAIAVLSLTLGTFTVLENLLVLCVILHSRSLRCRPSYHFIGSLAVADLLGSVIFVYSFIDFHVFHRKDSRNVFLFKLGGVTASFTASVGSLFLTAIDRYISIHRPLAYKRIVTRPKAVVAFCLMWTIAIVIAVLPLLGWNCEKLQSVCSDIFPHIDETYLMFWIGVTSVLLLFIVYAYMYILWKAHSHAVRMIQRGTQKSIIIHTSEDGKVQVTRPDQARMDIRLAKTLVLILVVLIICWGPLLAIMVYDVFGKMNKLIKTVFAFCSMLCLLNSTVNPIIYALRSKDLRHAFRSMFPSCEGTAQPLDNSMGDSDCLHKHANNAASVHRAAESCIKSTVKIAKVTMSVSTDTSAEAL
T1 sequence (P34972 whole entry): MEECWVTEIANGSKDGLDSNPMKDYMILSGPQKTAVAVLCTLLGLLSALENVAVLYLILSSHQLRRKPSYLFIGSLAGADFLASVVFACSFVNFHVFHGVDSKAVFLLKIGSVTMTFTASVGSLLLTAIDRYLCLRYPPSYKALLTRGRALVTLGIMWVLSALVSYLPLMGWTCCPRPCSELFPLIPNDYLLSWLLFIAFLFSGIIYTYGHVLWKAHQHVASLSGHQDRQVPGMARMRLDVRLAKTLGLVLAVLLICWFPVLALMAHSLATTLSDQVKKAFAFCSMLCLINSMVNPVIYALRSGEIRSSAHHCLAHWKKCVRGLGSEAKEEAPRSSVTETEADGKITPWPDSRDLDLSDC

Compound	Ki (Cannabinoid receptor 1) [nM]	Ki (Cannabinoid receptor 2 [1]) [nM]	other results
O=S(=O)(NCCC1CCC(c2ccc(Cl)cc2Cl)N(c2ccc(Cl)cc2)C1)C1CC1 (single isomer, unassigned; enantiomer 2)	57	> 2400	
CC(C)CCNS(=O)(=O)[C@@H]1CC[C@@H](c2ccc(Cl)cc2Cl)N(c2ccc(Cl)cc2)C1	9.1	1380	
CC(=O)N1CCN(C[C@@H]2CC[C@@H](c3ccc(Cl)cc3Cl)N(c3ccc(Cl)cc3)C2)CC1	451	> 1850	
NC[C@@H]1CC[C@@H](c2ccc(Cl)cc2Cl)N(c2ccc(Cl)cc2)C1	133	> 1850	
Fc1ccc(C[C@@H]2CC[C@H](c3ccc(Cl)cc3)N(c3ccc(Cl)cc3)C2)cc1F (relative stereo)	> 1640	> 1850	
N#Cc1ccc(S(=O)(=O)NCC[C@@H]2CC[C@@H](c3ccc(Cl)cc3Cl)N(c3ccc(Cl)cc3)C2)cc1	4.2	> 2220	
CC(=O)NCC[C@@H]1CC[C@@H](c2ccc(Cl)cc2Cl)N(c2ccc(Cl)cc2)C1	42	> 2400	
N#Cc1ccc(C(=O)NC[C@@H]2CC[C@@H](c3ccc(Cl)cc3Cl)N(c3ccc(Cl)cc3)C2)cc1	5	1410	Activity (Mus musculus [2]): 24%; Activity (Mus musculus [3]): 22%; concentration at 24 h [4]: 12 ng/g; concentration at 24 h [5]: 28 ng/mL; Activity (Mus musculus [6]): 22%; Activity (Mus musculus [7]): 10%
N#Cc1ccc(C(=O)NCC[C@@H]2CC[C@@H](c3ccc(Cl)cc3Cl)N(c3ccc(Cl)cc3)C2)cc1	5.1	> 2450	
O=S(=O)(C1CC1)N1CCN(C[C@@H]2CC[C@@H](c3ccc(Cl)cc3Cl)N(c3ccc(Cl)cc3)C2)CC1	44	> 2220	
O=S(=O)(NC[C@@H]1CC[C@@H](c2ccc(Cl)cc2Cl)N(c2ccc(Cl)cc2)C1)c1cccnc1	6	> 1850	
O=S(=O)(NC[C@@H]1CC[C@@H](c2ccc(Cl)cc2Cl)N(c2ccc(Cl)cc2)C1)C1CC1	158	> 1850	
O=C1[C@@H](Cc2ccc(F)c(F)c2)CC[C@H](c2ccc(Cl)cc2Cl)N1c1ccc(Cl)cc1 (relative stereo)	109	> 1680	
O=C(NCc1ccc(Cl)cc1)[C@@H]1CC[C@@H](c2ccc(Cl)cc2Cl)N(c2ccc(Cl)cc2)C1	63	> 1850	
O=S(=O)(NCC[C@@H]1CC[C@@H](c2ccc(Cl)cc2Cl)N(c2ccc(Cl)cc2)C1)C1CC1	3.8	> 2220	
Fc1ccc(C[C@H]2CC[C@H](c3ccc(Cl)cc3)N(c3ccc(Cl)cc3)C2)cc1F (relative stereo)	72	> 1770	
CC(C)CNC(=O)[C@@H]1CC[C@@H](c2ccc(Cl)cc2Cl)N(c2ccc(Cl)cc2)C1	33	1580	
O=C(NC[C@@H]1CC[C@@H](c2ccc(Cl)cc2Cl)N(c2ccc(Cl)cc2)C1)C1CC1	112		inhibition (Cannabinoid receptor 2 [8]): 25%

Compound	Ki (Cannabinoid receptor 1) [nM]	Ki (Cannabinoid receptor 2 [1]) [nM]	other results
CC(C)(C)OC(=O)N1CCN(C[C@@H]2CC[C@@H](c3ccc(Cl)cc3Cl)N(c3ccc(Cl)cc3)C2)CC1	8	> 1850	
CS(=O)(=O)N1CCN(C[C@@H]2CC[C@@H](c3ccc(Cl)cc3Cl)N(c3ccc(Cl)cc3)C2)CC1	690	> 1850	
O=C(NC1CCCCC1)[C@@H]1CC[C@@H](c2ccc(Cl)cc2Cl)N(c2ccc(Cl)cc2)C1	18	368	
CC(C)(C)CC(=O)N1CCN(C[C@@H]2CC[C@@H](c3ccc(Cl)cc3Cl)N(c3ccc(Cl)cc3)C2)CC1	13	> 2400	Activity (Mus musculus [2]): 3%; Activity (Mus musculus [3]): 0%; concentration at 24 h [5]: 1 ng/mL; Activity (Mus musculus [6]): 0%; Activity (Mus musculus [7]): 9%
O=S(=O)(NC[C@@H]1CC[C@@H](c2ccc(Cl)cc2Cl)N(c2ccc(Cl)cc2)C1)c1cccc2ccccc12	2.3		inhibition (Cannabinoid receptor 2 [8]): 5%
O=S(=O)(NCCC1CCC(c2ccc(Cl)cc2Cl)N(c2ccc(Cl)cc2)C1)C1CC1 (stereo in doubt; 14f)	3.4	> 2400	Activity (Mus musculus [2]): 38%; Activity (Mus musculus [3]): 37%; concentration at 24 h [4]: 66 ng/g; concentration at 24 h [5]: 15 ng/mL; Activity (Mus musculus [6]): 39%; Activity (Mus musculus [7]): 37%
O=S(=O)(NCC[C@@H]1CC[C@@H](c2ccc(Cl)cc2Cl)N(c2ccc(Cl)cc2)C1)c1cccnc1	5.8	> 2220	
O=C(NC1CCC1)[C@@H]1CC[C@@H](c2ccc(Cl)cc2Cl)N(c2ccc(Cl)cc2)C1	33	1380	
O=S(=O)(C[C@@H]1CC[C@@H](c2ccc(Cl)cc2Cl)N(c2ccc(Cl)cc2)C1)NC1CCCCC1	35	1250	
O=C1[C@@H](Cc2ccc(F)c(F)c2)CC[C@H](c2ccc(Cl)cc2)N1c1ccc(Cl)cc1 (relative stereo)	444	574	
Clc1ccc(N2C[C@H](CN3CCNCC3)CC[C@H]2c2ccc(Cl)cc2Cl)cc1	554	> 2000	
Fc1ccc(C[C@H]2CC[C@H](c3ccc(Cl)cc3)N(c3ccc(Cl)cc3Cl)C2)cc1F (relative stereo)	467	> 1850	
NCC[C@@H]1CC[C@@H](c2ccc(Cl)cc2Cl)N(c2ccc(Cl)cc2)C1	61	> 2220	
CCCS(=O)(=O)NC[C@@H]1CC[C@@H](c2ccc(Cl)cc2Cl)N(c2ccc(Cl)cc2)C1	48		inhibition (Cannabinoid receptor 2 [8]): 25%
Fc1ccc(C[C@H]2CC[C@H](c3ccc(Cl)cc3Cl)N(c3ccc(Cl)cc3)C2)cc1F (relative stereo)	15	> 1850	
CC(C)(C)CCN1CCN(C[C@@H]2CC[C@@H](c3ccc(Cl)cc3Cl)N(c3ccc(Cl)cc3)C2)CC1	57	> 1500	
O=C1[C@H](Cc2ccc(F)c(F)c2)CC[C@H](c2ccc(Cl)cc2)N1c1ccc(Cl)cc1 (relative stereo)	714	> 1780	
